Active and inactive are the calls of the source. The calls are words filed in the database; no cut-off is given here.
Key:
[1] = tested on: Jurkat; assay: Antiproliferative activity against human Jurkat T cells after 48 hrs by MTT assay
[2] = tested on: PC-3; assay: Antiproliferative activity against human PC3 cells at 4 uM after 48 hrs by MTT assay; type: functional; settings: PC-3, 48 h
Summary of the method: (§1)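 Epithelial cancer lines came from ATCC and were seeded the day before in complete medium: PC-3, SkOV3 and A549 at 3,000/well; MiaPaCa-2 and BxPC-3 at 4,000; T-47D and MDA-MB-468 at 5,000. Medium was switched to 0.5% FBS just before exposure to 4 μM. Read-out was MTT (4 h, 37 °C), SDS/HCl solubilisation, A595 minus cell-free blank. Growth inhibition was taken versus DMSO (≤0.1% v/v) controls, ≥2 experiments in triplicate.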

[3] = tested on: SK-OV-3; assay: Antiproliferative activity against human SKOV3 cells at 4 uM after 48 hrs by MTT assay; type: functional; settings: SK-OV-3, 48 h; summary of the method: as §1
[4] = tested on: A549; assay: Antiproliferative activity against human A549 cells at 4 uM after 72 hrs by MTT assay; type: functional; settings: A549, 72 h; summary of the method: as §1
[5] = tested on: MIA PaCa-2; assay: Antiproliferative activity against human MIAPaCa2 cells at 4 uM after 48 hrs by MTT assay; type: functional; settings: MIA PaCa-2, 48 h; summary of the method: as §1
[6] = tested on: BXPC-3; assay: Antiproliferative activity against human BxPC3 cells at 4 uM after 48 hrs by MTT assay; type: functional; settings: BXPC-3, 48 h; summary of the method: as §1
[7] = tested on: T47D; assay: Antiproliferative activity against human T47D cells at 4 uM after 48 hrs by MTT assay; type: functional; summary of the method: as §1
[8] = tested on: MDA-MB-468; assay: Antiproliferative activity against human MDA-MB-468 cells at 4 uM after 48 hrs by MTT assay; type: functional; settings: MDA-MB-468, 48 h; summary of the method: as §1
[9] = tested on: Jurkat; assay: Induction of apoptosis in human Jurkat T cells assessed as induction of DEVDase activity at 1 uM after 4 hrs by fluorescence assay; type: functional, cell-based
Summary of the method: (§2)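 Jurkat cells (40,000/well, 10^6 cells/mL, RPMI with 0.5% FBS) were treated for 4 h; controls got 0.1% DMSO. Lysis was in CE buffer (PIPES pH 7, NP-40, cytochalasin B, protease inhibitors) for 30 min at 4 °C. Lysates were mixed with 2x caspase buffer (HEPES pH 7.4, CHAPS, sucrose) holding 100 μM Ac-DEVD-AFC and incubated at 37 °C for 30 min. AFC was read every 2 min, ex 390/em 510 nm.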

[10] = tested on: Jurkat; assay: Induction of apoptosis in human Jurkat T cells assessed as induction of DEVDase activity at 4 uM after 4 hrs by fluorescence assay; type: functional, cell-based; summary of the method: as §2
[11] = target: T1, Retinoic acid receptor alpha (Homo sapiens) (UniProt P10276); assay: Transactivation of Gal4-LBD fused human RARalpha (156 to 454) transfected in african green monkey CV1 cells assessed as luciferase activity at 2 uM after 6 hrs by Dual-light chemiluminescent assay; type: cell-based; settings: CV-1
T1 sequence (whole entry): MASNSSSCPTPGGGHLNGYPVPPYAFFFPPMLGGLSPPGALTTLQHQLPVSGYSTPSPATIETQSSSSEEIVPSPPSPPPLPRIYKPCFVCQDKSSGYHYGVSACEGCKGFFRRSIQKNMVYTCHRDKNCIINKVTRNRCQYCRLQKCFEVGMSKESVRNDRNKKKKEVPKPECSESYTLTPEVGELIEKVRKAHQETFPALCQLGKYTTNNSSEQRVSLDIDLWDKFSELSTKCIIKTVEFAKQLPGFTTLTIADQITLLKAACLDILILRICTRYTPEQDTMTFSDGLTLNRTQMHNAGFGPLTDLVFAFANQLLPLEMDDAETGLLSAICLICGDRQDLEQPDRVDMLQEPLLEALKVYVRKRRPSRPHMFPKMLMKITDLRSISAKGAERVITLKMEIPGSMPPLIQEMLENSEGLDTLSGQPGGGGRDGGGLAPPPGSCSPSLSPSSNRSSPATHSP

[12] = target: T2, Retinoic acid receptor beta (Homo sapiens) (UniProt P10826); assay: Transactivation of Gal4-LBD fused human RARbeta (169 to 448) transfected in african green monkey CV1 cells assessed as luciferase activity at 2 uM after 6 hrs by Dual-light chemiluminescent assay; type: cell-based; settings: CV-1
T2 sequence (whole entry): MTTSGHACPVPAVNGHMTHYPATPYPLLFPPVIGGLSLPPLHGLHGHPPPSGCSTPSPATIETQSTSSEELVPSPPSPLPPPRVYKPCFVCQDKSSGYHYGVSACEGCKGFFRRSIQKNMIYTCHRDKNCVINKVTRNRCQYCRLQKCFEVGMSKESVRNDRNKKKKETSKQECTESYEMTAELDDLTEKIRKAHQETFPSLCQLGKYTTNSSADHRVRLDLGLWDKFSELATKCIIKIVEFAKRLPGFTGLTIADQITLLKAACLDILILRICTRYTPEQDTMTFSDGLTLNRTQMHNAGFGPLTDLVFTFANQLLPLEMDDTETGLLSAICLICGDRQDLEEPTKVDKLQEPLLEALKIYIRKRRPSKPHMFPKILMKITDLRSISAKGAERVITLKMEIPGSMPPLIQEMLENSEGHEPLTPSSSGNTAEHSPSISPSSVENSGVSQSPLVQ
Summary of the method: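 Transfected CV-1 cells carried Gal4-LBD constructs: hRARα 156–462, hRARβ 169–448, hRARγ 178–454 or mRXRα 218–467. Transfection used 10 ng Gal4-LBD, 100 ng UAS-luciferase and 25 ng β-gal vector. After 16 h the medium was changed to 5% charcoal-treated FBS. Cells were stimulated with 2 μM analog for 6 h (RARα, RARβ, RXRα) or 20 h (RARγ). Reference agonists were 1 μM atRA (RARα) and 1 μM 9cRA (RXRα). Luciferase and β-galactosidase were read by chemiluminescence.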

[13] = target: T1, Retinoic acid receptor alpha (Homo sapiens); assay: Inhibition of transactivation activity of Gal4-LBD fused human RARalpha (156 to 454) transfected in atRA-stimulated african green monkey CV1 cells at 0.2 uM after 6 hrs by Dual-light chemiluminescent assay; type: cell-based
Summary of the method: (§3)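 Gal4 DBD (1–147) was fused to hRARα (156–462) or hRARβ (169–448) LBD. CV-1 cells (20,000/well) were co-transfected with 10 ng Gal4-LBD, 100 ng UAS-luciferase and 25 ng β-gal vector. After 16 h the medium was replaced with medium containing 5% charcoal-treated FBS. Cells got atRA plus test compound at 10-, 40- or 200-fold excess (0.2, 0.8, 4 μM) for 6 h. Luciferase and β-galactosidase were read by chemiluminescence.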

[14] = target: T2, Retinoic acid receptor beta (Homo sapiens); assay: Inhibition of transactivation activity of Gal4-LBD fused human RARbeta (169 to 448) transfected in atRA-stimulated african green monkey CV1 cells at 4 uM after 6 hrs by Dual-light chemiluminescent assay; type: cell-based; settings: CV-1; summary of the method: as §3
[15] = target: T3, Retinoic acid receptor gamma (Homo sapiens) (UniProt P13631); assay: Inhibition of transactivation activity of Gal4-LBD fused human RARgamma (178 to 454) transfected in atRA-stimulated african green monkey CV1 cells at 4 uM after 20 hrs by Dual-light chemiluminescent assay; settings: CV-1
T3 sequence (whole entry): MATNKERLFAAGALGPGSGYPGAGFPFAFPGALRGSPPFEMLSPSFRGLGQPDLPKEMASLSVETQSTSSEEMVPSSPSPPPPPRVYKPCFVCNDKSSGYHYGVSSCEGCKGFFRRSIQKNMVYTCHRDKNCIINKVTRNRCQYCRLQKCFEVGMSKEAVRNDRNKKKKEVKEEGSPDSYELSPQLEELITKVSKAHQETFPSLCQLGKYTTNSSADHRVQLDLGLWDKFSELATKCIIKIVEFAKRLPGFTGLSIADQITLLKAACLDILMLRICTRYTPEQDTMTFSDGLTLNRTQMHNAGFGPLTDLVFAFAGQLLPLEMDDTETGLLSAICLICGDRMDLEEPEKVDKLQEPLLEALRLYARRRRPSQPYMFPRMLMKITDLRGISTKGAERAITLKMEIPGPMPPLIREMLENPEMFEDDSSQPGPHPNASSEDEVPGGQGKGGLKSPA

[16] = target: T1, Retinoic acid receptor alpha (Homo sapiens); assay: Inhibition of transactivation activity of Gal4-LBD fused human RARalpha (156 to 454) transfected in atRA-stimulated african green monkey CV1 cells at 4 uM after 6 hrs by Dual-light chemiluminescent assay; type: cell-based; settings: CV-1; summary of the method: as §3
[17] = target: T4, Retinoic acid receptor RXR-alpha (Mus musculus, UniProt P28700); assay: Transactivation of Gal4-LBD fused mouse RXRalpha (218 to 467) transfected in african green monkey CV1 cells assessed as luciferase activity at after 6 hrs by Dual-light chemiluminescent assay; type: cell-based, CV-1
T4 sequence (P28700 whole entry): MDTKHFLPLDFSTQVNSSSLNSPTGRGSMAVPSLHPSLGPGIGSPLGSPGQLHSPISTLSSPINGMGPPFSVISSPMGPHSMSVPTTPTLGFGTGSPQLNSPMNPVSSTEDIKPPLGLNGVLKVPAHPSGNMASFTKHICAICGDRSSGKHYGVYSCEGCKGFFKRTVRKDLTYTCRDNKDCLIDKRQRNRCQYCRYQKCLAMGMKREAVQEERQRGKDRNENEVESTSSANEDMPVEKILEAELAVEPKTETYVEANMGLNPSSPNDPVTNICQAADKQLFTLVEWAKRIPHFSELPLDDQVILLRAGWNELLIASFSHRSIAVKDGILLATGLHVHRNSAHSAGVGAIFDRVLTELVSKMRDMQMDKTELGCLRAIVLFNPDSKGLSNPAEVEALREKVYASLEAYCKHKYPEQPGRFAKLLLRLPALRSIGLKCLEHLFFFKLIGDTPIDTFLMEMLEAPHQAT

[18] = tested on: Jurkat; assay: Antiproliferative activity against human Jurkat T cells at 62.5 nM after 48 hrs by MTT assay; type: functional, cell-based
Summary of the method: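 Jurkat T cells were resuspended at 10^5 cells/mL in RPMI with 0.5% FBS (10,000/well) and seeded immediately before dosing at 62.5 nM–2 μM for two days. Viability was read by MTT (4 h, 37 °C), formazan dissolved in 10% SDS/10 mM HCl, A595 with cell-free background subtracted. Values are relative to DMSO controls (≤0.1% v/v); at least two experiments in triplicate.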

Compound	IC50 [1] [nM]	inhibition at 4 µM [2] [%]	inhibition at 4 µM [3] [%]	inhibition at 4 µM [4] [%]	inhibition at 4 µM [5] [%]	inhibition at 4 µM [6] [%]	inhibition at 4 µM [7] [%]	inhibition at 4 µM [8] [%]	Activity [9]	Activity [10]	Activity [11]	Activity [12]	inhibition ([13]; CV-1, 4 uM, in the assay text read “at 4 uM” for “at 0.2 uM”) [%]	Activity [14]	Activity [15]	inhibition [16] [%]	inhibition ([13]; CV-1, 0.2 uM)	EC50 [17] [nM]	Activity [18]
COCCOCOc1ccc(C(=O)/C=C/c2ccc(C(=O)O)cc2)cc1C12CC3CC(CC(C3)C1)C2	287	92.1	61.5	42.1	74.9	96.6	50.6	72.4	Active	Active	inactive	inactive	90	Active	Active	–	–	–	–
COCCOCOc1cc(C)c(-c2ccc(/C=C/C(=O)O)cc2Cl)cc1C12CC3CC(CC(C3)C1)C2	1870	72	80.1	51.1	63.3	45.8	29.1	42	–	–	inactive	inactive	–	inactive	inactive	27	inactive	600	–
C/C(=C/c1ccc(C(=O)O)cc1)c1ccc(O)c(C23CC4CC(CC(C4)C2)C3)c1	82	92.3	67	79	76.1	95.7	62.7	76.7	Active	Active	inactive	inactive	–	–	–	–	–	–	–
Cc1cc(O)c(C23CC4CC(CC(C4)C2)C3)cc1-c1ccc2cc(C(=O)O)ccc2c1Cl	435	97.7	87	88.1	91.5	94.7	55.8	59.2	Active	–	inactive	inactive	–	inactive	inactive	27	inactive	–	–
Cc1cc(O)c(C23CC4CC(CC(C4)C2)C3)cc1-c1ccc(/C=C/C(=O)O)cc1Cl	1410	68.7	65.1	23.7	26.3	36	24.2	24.9	–	–	inactive	inactive	–	inactive	inactive	–	inactive	576	inactive

Source: ChEMBL document CHEMBL1158389, “Highly twisted adamantyl arotinoids: synthesis, antiproliferative effects and RXR transactivation profiles” (Eur J Med Chem, 2009)
